Source: ChEMBL document CHEMBL5058577, “EUbOPEN Chemogenomics Library 2 (Multiplex)” (2022)

Tested on: Fibroblast
Test: Multiplex assay against human fibroblast
Format: toxicity, cell-based
Method in brief: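 Live cells were stained at seeding with Hoechst33342, BioTracker Green Microtubule Cytoskeleton Dye, MitoTracker Red and Annexin V Alexa Fluor 680, then imaged on a CQ1 microscope at 37°C and 5% CO2 after compound addition. CellPathfinder machine-learning gating split cells into Hoechst high-intensity objects or normal cells. Normal cells were split into healthy, pyknosed or fragmented nuclei, and pyknosed cells into mitotic or apoptotic. Tubulin, mitochondrial-mass and membrane-permeability phenotypes are per cents of healthy-nucleus cells.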

[1] = 12 h, 1 µM, compound concentration 1 uM, replicate 1
[2] = 12 h, 1 µM, compound concentration 1 uM, replicate 2
[3] = 12 h, 10 µM, compound concentration 10 uM, replicate 1
[4] = 12 h, 10 µM, compound concentration 10 uM, replicate 2
[5] = 24 h, 1 µM, compound concentration 1 uM, replicate 1
[6] = 24 h, 1 µM, compound concentration 1 uM, replicate 2
[7] = 24 h, 10 µM, compound concentration 10 uM, replicate 1
[8] = 24 h, 10 µM, compound concentration 10 uM, replicate 2
[9] = 48 h, 1 µM, compound concentration 1 uM, replicate 1
[10] = 48 h, 1 µM, compound concentration 1 uM, replicate 2
[11] = 48 h, 10 µM, compound concentration 10 uM, replicate 1
[12] = 48 h, 10 µM, compound concentration 10 uM, replicate 2

SMILES: COc1cccc2c1c(NS(=O)(=O)c1ccc(Cl)s1)nn2Cc1cccc(CNC(=O)C(C)(C)O)c1
- Population Apoptotic (%) [1]: 43%
- Population Fragmented Nuclei (%) [1]: 16%
- Population Healthy Nuclei (%) [1]: 66%
- Population Hoechst High Intensity Objects (%) [1]: 0%
- Population Membrane Permeable-Phenotype (%) [1]: 1%
- Population Mitochondria Different-Phenotype (%) [1]: 2%
- Population Mitotic Cells (%) [1]: 56%
- Population Normal (%) [1]: 99%
- Population Pyknosed Nuclei (%) [1]: 17%
- Population Tubulin-Different-Phenotype (%) [1]: 27%
- Total Cell Count [1]: 134
- Population Apoptotic (%) [2]: 33%
- Population Fragmented Nuclei (%) [2]: 26%
- Population Healthy Nuclei (%) [2]: 54%
- Population Membrane Permeable-Phenotype (%) [2]: 4%
- Population Mitochondria Different-Phenotype (%) [2]: 1%
- Population Mitotic Cells (%) [2]: 66%
- Population Normal (%) [2]: 100%
- Population Pyknosed Nuclei (%) [2]: 18%
- Population Tubulin-Different-Phenotype (%) [2]: 18%
- Total Cell Count [2]: 112
- Population Apoptotic (%) [3]: 42%
- Population Fragmented Nuclei (%) [3]: 13%
- Population Healthy Nuclei (%) [3]: 72%
- Population Hoechst High Intensity Objects (%) [3]: 2%
- Population Membrane Permeable-Phenotype (%) [3]: 1%
- Population Mitochondria Different-Phenotype (%) [3]: 11%
- Population Mitotic Cells (%) [3]: 57%
- Population Normal (%) [3]: 97%
- Population Pyknosed Nuclei (%) [3]: 13%
- Population Tubulin-Different-Phenotype (%) [3]: 37%
- Total Cell Count [3]: 211
- Population Apoptotic (%) [4]: 41%
- Population Fragmented Nuclei (%) [4]: 24%
- Population Healthy Nuclei (%) [4]: 55%
- Population Hoechst High Intensity Objects (%) [4]: 7%
- Population Membrane Permeable-Phenotype (%) [4]: 7%
- Population Mitochondria Different-Phenotype (%) [4]: 4%
- Population Mitotic Cells (%) [4]: 58%
- Population Normal (%) [4]: 92%
- Population Pyknosed Nuclei (%) [4]: 19%
- Population Tubulin-Different-Phenotype (%) [4]: 55%
- Total Cell Count [4]: 174
- Population Apoptotic (%) [5]: 55%
- Population Fragmented Nuclei (%) [5]: 19%
- Population Healthy Nuclei (%) [5]: 68%
- Population Hoechst High Intensity Objects (%) [5]: 2%
- Population Membrane Permeable-Phenotype (%) [5]: 2%
- Population Mitochondria Different-Phenotype (%) [5]: 3%
- Population Mitotic Cells (%) [5]: 44%
- Population Normal (%) [5]: 97%
- Population Pyknosed Nuclei (%) [5]: 12%
- Population Tubulin-Different-Phenotype (%) [5]: 28%
- Total Cell Count [5]: 144
- Population Apoptotic (%) [6]: 50%
- Population Fragmented Nuclei (%) [6]: 28%
- Population Healthy Nuclei (%) [6]: 49%
- Population Hoechst High Intensity Objects (%) [6]: 1%
- Population Membrane Permeable-Phenotype (%) [6]: 7%
- Population Mitochondria Different-Phenotype (%) [6]: 5%
- Population Mitotic Cells (%) [6]: 50%
- Population Normal (%) [6]: 98%
- Population Pyknosed Nuclei (%) [6]: 22%
- Population Tubulin-Different-Phenotype (%) [6]: 35%
- Total Cell Count [6]: 110
- Population Apoptotic (%) [7]: 48%
- Population Fragmented Nuclei (%) [7]: 11%
- Population Healthy Nuclei (%) [7]: 74%
- Population Hoechst High Intensity Objects (%) [7]: 2%
- Population Membrane Permeable-Phenotype (%) [7]: 1%
- Population Mitochondria Different-Phenotype (%) [7]: 7%
- Population Mitotic Cells (%) [7]: 52%
- Population Normal (%) [7]: 97%
- Population Pyknosed Nuclei (%) [7]: 13%
- Population Tubulin-Different-Phenotype (%) [7]: 30%
- Total Cell Count [7]: 190
- Population Apoptotic (%) [8]: 50%
- Population Fragmented Nuclei (%) [8]: 22%
- Population Healthy Nuclei (%) [8]: 55%
- Population Hoechst High Intensity Objects (%) [8]: 8%
- Population Membrane Permeable-Phenotype (%) [8]: 6%
- Population Mitochondria Different-Phenotype (%) [8]: 2%
- Population Mitotic Cells (%) [8]: 50%
- Population Normal (%) [8]: 92%
- Population Pyknosed Nuclei (%) [8]: 22%
- Population Tubulin-Different-Phenotype (%) [8]: 48%
- Total Cell Count [8]: 175
- Population Apoptotic (%) [9]: 62%
- Population Fragmented Nuclei (%) [9]: 21%
- Population Healthy Nuclei (%) [9]: 66%
- Population Hoechst High Intensity Objects (%) [9]: 5%
- Population Membrane Permeable-Phenotype (%) [9]: 1%
- Population Mitochondria Different-Phenotype (%) [9]: 5%
- Population Mitotic Cells (%) [9]: 37%
- Population Normal (%) [9]: 94%
- Population Pyknosed Nuclei (%) [9]: 12%
- Population Tubulin-Different-Phenotype (%) [9]: 30%
- Total Cell Count [9]: 135
- Population Apoptotic (%) [10]: 75%
- Population Fragmented Nuclei (%) [10]: 26%
- Population Healthy Nuclei (%) [10]: 60%
- Population Hoechst High Intensity Objects (%) [10]: 2%
- Population Membrane Permeable-Phenotype (%) [10]: 8%
- Population Mitochondria Different-Phenotype (%) [10]: 3%
- Population Mitotic Cells (%) [10]: 25%
- Population Normal (%) [10]: 97%
- Population Tubulin-Different-Phenotype (%) [10]: 55%
- Total Cell Count [10]: 99
- Population Apoptotic (%) [11]: 63%
- Population Fragmented Nuclei (%) [11]: 13%
- Population Healthy Nuclei (%) [11]: 73%
- Population Hoechst High Intensity Objects (%) [11]: 5%
- Population Membrane Permeable-Phenotype (%) [11]: 3%
- Population Mitochondria Different-Phenotype (%) [11]: 10%
- Population Mitotic Cells (%) [11]: 36%
- Population Normal (%) [11]: 94%
- Population Pyknosed Nuclei (%) [11]: 12%
- Population Tubulin-Different-Phenotype (%) [11]: 40%
- Total Cell Count [11]: 187
- Population Apoptotic (%) [12]: 51%
- Population Fragmented Nuclei (%) [12]: 33%
- Population Healthy Nuclei (%) [12]: 49%
- Population Hoechst High Intensity Objects (%) [12]: 6%
- Population Mitochondria Different-Phenotype (%) [12]: 4%
- Population Mitotic Cells (%) [12]: 48%
- Population Normal (%) [12]: 93%
- Population Pyknosed Nuclei (%) [12]: 17%
- Population Tubulin-Different-Phenotype (%) [12]: 43%
